These results are taken from ChEMBL document CHEMBL1145490, “Beta-lactam resistance in Haemophilus parasuis Is mediated by plasmid pB1000 bearing blaROB-1” (2007).

Format in all cases: functional
Assay [1] concerns Haemophilus parasuis. Description: Antimicrobial activity against Haemophilus parasuis BB 1024. To be noted: Glaesserella parasuis. The essentials: (§1)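 H. parasuis isolates grown on chocolate agar and in Haemophilus test medium broth at 37°C under microaerophilic conditions (5% CO2). Susceptibility was profiled by disk diffusion and broth microdilution in Haemophilus test medium for fastidious bacteria, following a previously described method.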

In assay [2] the test system is Haemophilus parasuis. In words: Antimicrobial activity against Haemophilus parasuis BB 1025. To be noted: Glaesserella parasuis. The essentials:
as §1

For assay [3], the system named is Escherichia coli. In words: Antimicrobial activity against Escherichia coli.
In assay [4] the test system is Escherichia coli. Description: Antimicrobial activity against Escherichia coli pB1000 expressing ROB1 beta lactamase.
Assay [5] has as its system Haemophilus parasuis. Description: Antimicrobial activity against Haemophilus parasuis BB 1026. The conditions noted are these: Glaesserella parasuis. In short, it runs like this:
as §1

In assay [6] the test system is Haemophilus parasuis. In words: Antimicrobial activity against Haemophilus parasuis ATCC 19417. The conditions noted are these: Glaesserella parasuis. In short, it runs like this: as §1
Assay [7] deals with Haemophilus parasuis. In words: Antimicrobial activity against Haemophilus parasuis BB 1018. The conditions noted are these: Glaesserella parasuis. In short, it runs like this: as §1
In assay [8] the test system is Haemophilus parasuis. Description: Antimicrobial activity against Haemophilus parasuis BB 1019. To be noted: Glaesserella parasuis. The essentials:
as §1

The test system of assay [9] is Haemophilus parasuis. Description: Antimicrobial activity against Haemophilus parasuis BB 1020. The conditions noted are these: Glaesserella parasuis. The essentials:
as §1

In assay [10] the test system is Haemophilus parasuis. In words: Antimicrobial activity against Haemophilus parasuis BB 1021. To be noted: Glaesserella parasuis. The essentials: as §1
The subject of assay [11] is Haemophilus parasuis. In words: Antimicrobial activity against Haemophilus parasuis BB 1022. The conditions noted are these: Glaesserella parasuis. The essentials:
as §1

For assay [12], the system named is Haemophilus parasuis. In words: Antimicrobial activity against Haemophilus parasuis BB 1023. To be noted: Glaesserella parasuis. The essentials: as §1

The structures appear in SMILES notation. ≈ marks a conversion by molar mass, not a printed value.

As for `Cc1onc(-c2ccccc2)c1C(=O)N[C@@H]1C(=O)N2[C@@H]1SC(C)(C)[C@@H]2C(=O)O` [OXACILLIN], the MIC (in general, the least concentration at which growth counts as inhibited) was at most 0.25 µg/mL in assay [1]; at most 0.25 µg/mL in assay [2]; above 4 µg/mL in assay [3]; above 4 µg/mL in assay [4]; at most 0.25 µg/mL in [5]; at most 0.25 µg/mL in assay [6]. Further, the MIC in [7], in [8], in assay [9], in assay [10], in assay [11] and in assay [12] was at most 0.25 µg/mL in each case.

Take `CC1(C)S[C@@H]2[C@H](NC(=O)[C@H](N)c3ccc(O)cc3)C(=O)N2[C@H]1C(=O)O` [AMOXICILLIN]: the minimum inhibitory concentration (MIC) in assay [1] is above 256 µg/mL; in [2], above 256 µg/mL; in assay [3] it was 4 µg/mL (≈ 10.9 µM); in assay [4], above 256 µg/mL; in [5], at most 2 µg/mL; in assay [6], at most 2 µg/mL. Besides, the MIC in [7], in assay [8], in assay [9], in assay [10], in assay [11] and in assay [12] was above 256 µg/mL in each case.

Turning to `CO/N=C(\C(=O)N[C@@H]1C(=O)N2C(C(=O)O)=C(COC(C)=O)CS[C@H]12)c1csc(N)n1` [CEFOTAXIME], the MIC in assay [1] is 0.06 µg/mL (≈ 0.132 µM); in assay [2], 0.06 µg/mL (≈ 0.132 µM); in assay [3] it was 0.06 µg/mL (≈ 0.132 µM); in assay [4] it was 0.06 µg/mL (≈ 0.132 µM); in [5] it was at most 0.03 µg/mL; in [6], at most 0.03 µg/mL. For the same compound, the MIC in [7] was 0.06 µg/mL (≈ 0.132 µM); in [8], 0.06 µg/mL (≈ 0.132 µM); in assay [9], at most 0.03 µg/mL; in [10], 0.06 µg/mL (≈ 0.132 µM); in [11] it was 0.06 µg/mL (≈ 0.132 µM); in [12], 0.12 µg/mL (≈ 0.263 µM).

Consider `N[C@@H](C(=O)N[C@@H]1C(=O)N2C(C(=O)O)=C(Cl)CS[C@H]12)c1ccccc1` [CEFACLOR ANHYDROUS], for which the MIC was above 16 µg/mL in assay [1]; above 16 µg/mL in assay [2]; 8 µg/mL (≈ 21.8 µM) in assay [3]; 128 µg/mL (≈ 348 µM) in assay [4]; at most 1 µg/mL in assay [5]; at most 1 µg/mL in assay [6]. Also, the MIC in assay [7], in assay [8], in assay [9], in assay [10], in assay [11] and in [12] was above 16 µg/mL in each case.
